The record followed here is ChEMBL document CHEMBL1131607, “Synthesis of 7-arylmorphinans. Probing the "address" requirements for selectivity at opioid delta receptors” (J Med Chem, 1998).

SMILES strings stand for the structures.

Usually IC50 stands for the concentration needed to halve the response being measured. Read a low IC50 as greater potency in that assay.

The species named for test [1] is Cavia porcellus. Briefly: (§1) Compound was tested for opioid agonist activity in the electrically stimulated guinea pig ileal longitudinal muscle(GPI). The test is classed as functional, Muscle tissue. The essentials:
(§2)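 Electrically stimulated guinea pig ileal longitudinal muscle or mouse vas deferens, hydrochloride salts. Weak agonists tested at a single 1 μM concentration, reported as percent of maximal response (±SE). Full agonists run at four to six concentrations to give a concentration-response curve compared with a standard agonist in the same tissue. IC50 = agonist concentration giving half-maximal response; a negative value means enhanced twitch amplitude.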

For test [2], the species on record is Mus musculus. The test is described as follows: (§3) Compound was tested for opioid agonist activity in the electrically stimulated mouse vas deferens(MVD). The test is classed as functional. The essentials:
as §2

The target of test [3] is Delta-type opioid receptor (Mus musculus) (UniProt P32300). The test is described as follows: Inhibition of [D-Ala2,D-Leu5]-enkephalin (DADLE) activity in the electrically stimulated mouse vas deferens. The method in brief: (§4)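 Antagonism in electrically stimulated smooth muscle, hydrochloride salts. Test ligand 100 nM preincubated for 15 min before the standard agonist: DADLE (δ) in mouse vas deferens, morphine (μ) and ethylketazocine (κ) in guinea pig ileal longitudinal muscle. IC50 ratio = agonist IC50 with test compound / control agonist IC50. Ke (nM) = [antagonist]/(IC50 ratio − 1).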
Chain of Delta-type opioid receptor (Mus musculus) (P32300 whole entry): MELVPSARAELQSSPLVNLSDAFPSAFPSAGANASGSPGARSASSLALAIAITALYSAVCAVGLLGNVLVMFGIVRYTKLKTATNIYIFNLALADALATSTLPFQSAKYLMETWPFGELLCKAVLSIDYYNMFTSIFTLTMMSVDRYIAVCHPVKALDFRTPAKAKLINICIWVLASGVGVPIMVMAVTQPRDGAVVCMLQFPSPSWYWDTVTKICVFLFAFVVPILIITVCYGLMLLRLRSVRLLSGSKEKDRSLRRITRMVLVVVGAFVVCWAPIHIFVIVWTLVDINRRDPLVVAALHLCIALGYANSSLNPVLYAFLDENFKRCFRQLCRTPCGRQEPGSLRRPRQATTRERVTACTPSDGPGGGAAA

In test [4] the target is Mu-type opioid receptor (Cavia porcellus) (UniProt P97266). Briefly: Compound was tested for opioid antagonist activity in the electrically stimulated GPI preparation, against morphine (Opioid receptor mu 1). The test is classed as functional. The method in brief:
as §4

Test [5] has as its target Kappa-type opioid receptor (Cavia porcellus) (UniProt P41144). Briefly: Antagonist activity against electrically stimulated guinea pig ileum Opioid receptor kappa 1. The test is classed as functional, tissue-based. The method in brief: as §4
Test [6] is filed under the species Cavia porcellus. The test is described as §1. The test is classed as functional, organism-based. The conditions noted are these: Muscle tissue. The method in brief: as §2
For test [7], the species on record is Mus musculus. The test is described as §3. The test is classed as functional, organism-based. The method in brief:
as §2

Chain of Mu-type opioid receptor (Cavia porcellus) (P97266 whole entry): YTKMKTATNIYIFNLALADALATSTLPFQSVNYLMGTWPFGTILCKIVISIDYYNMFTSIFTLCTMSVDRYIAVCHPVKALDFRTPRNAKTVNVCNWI
Chain of Kappa-type opioid receptor (Cavia porcellus) (P41144 whole entry): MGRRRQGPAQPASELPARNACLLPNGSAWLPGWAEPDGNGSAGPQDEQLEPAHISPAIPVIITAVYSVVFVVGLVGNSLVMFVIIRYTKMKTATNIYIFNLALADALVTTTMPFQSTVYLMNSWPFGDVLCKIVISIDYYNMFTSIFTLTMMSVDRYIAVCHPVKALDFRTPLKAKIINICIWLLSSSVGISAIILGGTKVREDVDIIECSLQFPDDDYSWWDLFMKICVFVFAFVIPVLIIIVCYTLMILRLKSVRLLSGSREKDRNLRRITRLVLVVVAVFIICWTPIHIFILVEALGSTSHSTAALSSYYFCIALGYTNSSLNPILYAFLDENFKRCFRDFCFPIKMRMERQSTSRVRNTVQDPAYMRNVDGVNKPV

For the compound `CN1CC[C@]23c4c5ccc(O)c4O[C@H]2[C@@H](O)[C@@H](c2cccc([N+](=O)[O-])c2)CC3[C@H]1C5` (some centres not stated), the Max response came to 49.3% in the test listed under Cavia porcellus [1] and 56.1% in the test filed under Mus musculus [2]. Besides, the IC50 ratio in test [3] was 0.99; in test [4], 0.34; in test [5], 1.05.

In the case of `Oc1ccc2c3c1O[C@H]1c4[nH]c5ccccc5c4C[C@@]4(O)[C@@H](C2)N(CC2CC2)CC[C@]314` [NALTRINDOLE], the Ke in the test listed under Cavia porcellus [1] is 29 nM; in the test filed under Mus musculus [2], 0.13 nM.

Take `O=[N+]([O-])c1cccc([C@H]2CC3[C@H]4Cc5ccc(O)c6c5[C@@]3(CCN4C3CC3)[C@@H](O6)[C@H]2O)c1` (some centres not stated): the IC50 ratio in test [3] worked out at 4.17.

For `CN1CC[C@]23c4c5ccc(O)c4O[C@H]2[C@@H](O)[C@@H](c2ccc(Br)cc2)CC3[C@H]1C5` (some centres not stated), the Max response in the test filed under Cavia porcellus [1] amounted to 10%; in the test filed under Mus musculus [2], 15.2%. For the same compound, the figures for the IC50 ratio in test [3], in test [4] and in test [5] were 1.17, 1.2 and 1.76, respectively.

Consider `CC(=O)O[C@H]1[C@@H](c2ccccc2)CC2[C@H]3Cc4ccc(O)c5c4[C@@]2(CCN3C2CC2)[C@H]1O5` (some centres not stated), for which the 50% inhibitory concentration (IC50) in the test filed under Cavia porcellus [6] is 118 nM. In the test filed under Mus musculus [2], this compound gave a Max response of 21.1%. Besides, the IC50 ratio in test [3] worked out at 6.38.

With `CC(=O)O[C@H]1[C@@H](c2ccccc2)CC2[C@H]3Cc4ccc(O)c5c4[C@@]2(CCN3C)[C@H]1O5` (some centres not stated), the Max response in the test listed under Cavia porcellus [1] was 24%; in the test filed under Mus musculus [2] it was 34.3%. Moreover, the IC50 ratio in test [3] is 1.02; in test [4] it was 0.9; in test [5], 1.08.

As to `O=C1[C@@H](c2ccccc2)C[C@H]2[C@H]3Cc4ccc(O)c5c4[C@@]2(CCN3C2CC2)[C@H]1O5`, the IC50 ratio in test [3] is 17.6.

Turning to `CN1CC[C@]23c4c5ccc(O)c4O[C@H]2C(=O)C(c2ccccc2)(c2ccccc2)CC3[C@H]1C5` (some centres not stated), the Max response is recorded as 9.7% in the test listed under Cavia porcellus [1] and 5.4% in the test filed under Mus musculus [2]. For the same compound, the IC50 ratio in test [3] worked out at 2.34; in test [4] it was 1.69; in test [5], 1.01.

`CN1CC[C@]23c4c5ccc(O)c4O[C@H]2C(=O)[C@@H](c2ccccc2)C[C@H]3[C@H]1C5`: the Max response in the test filed under Cavia porcellus [1] is recorded as 53.9%; in the test listed under Mus musculus [2], 29.2%. Besides, the IC50 ratio in test [3] came to 0.97; in test [4], 1.05; in test [5], 0.75.

For the compound `Oc1ccc2c3c1O[C@H]1[C@@H](O)[C@@H](c4ccccc4)CC4[C@@H](C2)N(C2CC2)CC[C@@]341` (some centres not stated), the IC50 ratio in test [3] was 3.03.

With `CN1CC[C@]23c4c5ccc(O)c4O[C@H]2[C@@H](O)[C@@H](c2ccccc2)CC3[C@H]1C5` (some centres not stated), the Max response in the test filed under Cavia porcellus [1] worked out at 23.2%. This compound had a concentration for half-maximal inhibition (IC50) in the test listed under Mus musculus [7] of 178 nM. In addition, the results for the IC50 ratio in test [4] and in test [5] were 1.85 and 1.9, respectively.
